Series [1] in a line: Change in logarithm of partition coefficient of the compound. Format: physicochemical. The conditions noted are these: octanol/water. The gist of the method:
(§1)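 Shake-flask partitioning at 37 °C in 1-octanol/water and cyclohexane/water, with buffer salts setting aqueous pH. Aqueous-phase compound concentration was read spectrophotometrically before and after partitioning. Neutral-form log P was calculated from eq 1 using the measured log P at a stated pH and the pKa. Values are means of ≥2 determinations. Δlog P = log P(octanol) − log P(cyclohexane).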

A short description of series [2]: Log (Cbrain/Cblood) in rats. The following applies: rat.
A short description of series [3]: Log of (Cbrain/Cblood) in rats. The conditions noted are these: rat.
Series [4] in a line: Partition coefficient (Log Pn, neutral form, cyclohexane/water). Format: ADME. Summed up:
as §1

Series [5] has as its target Histamine H2 receptor (Cavia porcellus) (UniProt P47747). Put plainly: In vitro Histamine H2 receptor antagonist activity in the histamine-stimulated guinea pig right atrium. The conditions noted are these: Cardiac atrium. Format: functional, tissue-based.
Series [6] can be described thus: (§2) Logarithm of partition coefficient of the neutral form of compound given for octanol/water solvent system. Format: physicochemical. Summed up: (§3)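 Shake-flask partitioning at 37 °C in 1-octanol/water and cyclohexane/water, with buffer salts setting aqueous pH. Aqueous-phase compound concentration was read spectrophotometrically before and after partitioning. Neutral-form log P was calculated from eq 1 using the measured log P at a stated pH and the pKa.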

A short description of series [7]: Delta logPoct-cyc. Format: ADME. The following applies: octanol/water. Summed up:
as §3

A short description of series [8]: as §2. Format: physicochemical. Summed up:
as §1
The source holds these as a separate data set.

The nature of series [9]: Logarithm of partition coefficient of the neutral form of compound given for […]/water solvent system. The conditions noted are these: octanol/water. Format: physicochemical.

Chain of Histamine H2 receptor (Cavia porcellus) (P47747 whole entry): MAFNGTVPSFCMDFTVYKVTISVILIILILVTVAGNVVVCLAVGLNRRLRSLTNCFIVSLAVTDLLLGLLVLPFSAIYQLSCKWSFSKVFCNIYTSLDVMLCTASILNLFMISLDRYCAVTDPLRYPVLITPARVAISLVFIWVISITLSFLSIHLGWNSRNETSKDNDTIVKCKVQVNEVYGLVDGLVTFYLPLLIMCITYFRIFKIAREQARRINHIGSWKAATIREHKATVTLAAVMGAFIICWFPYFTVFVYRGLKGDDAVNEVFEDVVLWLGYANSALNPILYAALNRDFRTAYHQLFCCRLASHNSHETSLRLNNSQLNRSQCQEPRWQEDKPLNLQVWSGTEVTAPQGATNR

By Kp is commonly meant the ratio of the level in a tissue or fluid to that in plasma or blood. As to `C/N=C(\NC#N)Nc1cccc(-c2csc(N=C(N)N)n2)c1`, the “delta Log P” value in [1] is 4.26. Further, the concentration ratio (Kp) is 0.0288 in series [2] (brain and blood); 0.0293 in series [3] (brain and blood). The “Log Pn” value in [4] is -2.66. This compound also yielded a -Log KB in series [5] of 7.84.
The logP is the decadic logarithm of the partition coefficient of the neutral form, usually between octanol and water. Low readings indicate lower lipophilicity, high ones higher lipophilicity. On to `CN(C)Cc1ccc(CSCCNc2[nH]ccc2[N+](=O)[O-])o1`, for which the “delta Log P” value in [1] was 3.12. In addition, the concentration ratio (Kp) in series [2] (brain and blood) is 0.0759; in series [3] (brain and blood), 0.0652. The “Log Pn” value in [4] is given as -1.48. The same compound yielded a log partition coefficient (logP) in [6] of 1.64. Also, the -Log KB in series [5] is 6.63.
Regarding `COc1ccc(CN(CCN(C)C)c2ccccn2)cc1` [PYRILAMINE], the “delta logP” value in series [7] stood at 0.71. The same compound came in with a lipophilicity (logP) in series [6] of 3.3.
`c1cc(CN2CCCCC2)cc(OCCCNc2nc3ccccc3o2)c1` returned a concentration ratio (Kp) in series [3] (in vivo) of 1.42. The -Log KB in [5] was found to be 7.19.
For the compound `CN(C)Cc1ccc(CSCCNc2[nH]cc(Cc3ccccc3)c2[N+](=O)[O-])o1`, the “delta Log P” value in series [1] amounted to 2.54. For the same compound, the Kp in [2] (in vivo) was 0.186; in [3] (in vivo) it was 0.184. Further, in [4], the “Log Pn” value was 1.11. Further, the log partition coefficient (logP) in series [6] turned out to be 3.65. The -Log KB in [5] stood at 7.35.
Take `O=S(=O)(NCCCOc1cccc(CN2CCCCC2)c1)c1ccccc1`: the -Log KB in series [5] is under 4.8.
On to `CN(C)Cc1ccc(-c2cccc(Nc3[nH]ccc3[N+](=O)[O-])c2)o1`, for which, in series [1], the “delta Log P” value amounted to 2.88. Further, the partition ratio (Kp) in series [2] (brain and blood) was 0.537; in series [3] (brain and blood), 0.545. Further, the “Log Pn” value in series [4] came to 0.22. The same compound gave a logP in series [6] of 3.1. The compound further displayed a -Log KB in [5] of 6.02.
Turning to `c1ccc(NCCCOc2cccc(CN3CCCCC3)c2)cc1`, in series [5], the -Log KB turned out to be 5.7.
Consider `CC/N=C(\NC#N)NCCSCc1ncccc1Br`, for which the Kp in series [2] (in vivo) was 0.00708; in [3] (in vivo), 0.00753. Further, in series [6], the lipophilicity (logP) turned out to be 1.98. Further, the -Log KB in series [5] was 6.5.
In series [5], `CN(C)Cc1ccc(-c2ccc(Nc3[nH]ccc3[N+](=O)[O-])cc2)o1` displayed a -Log KB of under 4.3.
As for `CC(=O)NCCCOc1cccc(CN2CCCCC2)c1`, the “delta Log P” value in series [1] worked out at 1.93. In addition, the results for the partition ratio (Kp) in series [2] (in vivo) and in [3] (in vivo) were 0.347 and 0.346, respectively. For the same compound, the “Log Pn” value in series [4] came to 0.22. For the same compound, in series [6], the logP is 2.15. In series [5], this compound had a -Log KB of 7.79.
`O=[N+]([O-])c1c(Cc2ccccc2)c[nH]c1NCCSCc1ccccn1`: the concentration ratio (Kp) in series [2] (brain and blood) was 0.759; in series [3] (brain and blood), 0.724. The compound further came in with a -Log KB in [5] of 6.97.
Regarding `Cc1csc(N=C(N)N)n1`, in series [1], the “delta Log P” value was found to be 4.03. The partition ratio (Kp) was 0.912 in [2] (in vivo) and 0.873 in [3] (in vivo). In addition, the “Log Pn” value in series [4] is -2.79. Further, the -Log KB in [5] amounted to 6.27.
`O=[N+]([O-])c1cc[nH]c1NCCSCc1ccccn1` displayed a concentration ratio (Kp) in [3] (in vivo) of 0.18. Further, in series [5], the -Log KB turned out to be 6.7.
In the case of `CN/C(=C\[N+](=O)[O-])NCCSCc1ccc(CN(C)C)o1` [RANITIDINE], the Kp in series [2] (in vivo) is 0.0589; in [3] (in vivo) it was 0.0586. Besides, the “Log Pn” value in [4] is under -3. Also, the logP in series [6] was determined as 0.27. The -Log KB in series [5] was 7.05.
In the case of `COc1cccnc1CCCCNc1ncc(Cc2ccc(C)nc2)c(=O)[nH]1` [ICOTIDINE], the “delta logP” value in [7] stood at 5.18. In [8], this compound yielded a logP of 2.58.
As to `c1cc(CN2CCCCC2)cc(OCCCNc2nccs2)c1`, the Kp is 2.75 in series [2] (in vivo) and 1.98 in series [3] (in vivo). In [5], the -Log KB came to 7.41.
In the case of `CS(=O)(=O)NCCCOc1cccc(CN2CCCCC2)c1`, the -Log KB in series [5] stood at 4.67.
Still for that read-out and setting: the result for `c1cc(CN2CCCCC2)cc(OCCCNc2ccc3ccccc3n2)c1` reads 6.21.
Consider `CN(C)c1cc(-c2n[nH]c(N)n2)ccn1`, for which the Kp in series [2] (brain and blood) is 0.0676. The -Log KB in series [5] came to 5.59.
Take `c1ccc(NCCCOc2cccc(CN3CCCCC3)c2)nc1`: the “delta Log P” value in [1] was 1.06. For the same compound, the figures for the Kp in [2] (in vivo) and in series [3] (in vivo) were 4.9 and 4.85, respectively. In series [4], the “Log Pn” value came to 3.23. Further, in [6], the logP was 4.29. This compound had a -Log KB in [5] of 6.09.
For `Clc1cccc(Cl)c1N=C1NCCN1` [CLONIDINE], the “delta logP” value in series [7] worked out at 2.44.
`N=C(N)Nc1nc(-c2ccccc2)cs1` showed a -Log KB in [5] of 5.93.
`O=[N+]([O-])c1cc[nH]c1NCCSCc1ncccc1Br`: the “delta Log P” value in [1] stood at 3.09. Moreover, the concentration ratio (Kp) in [2] (brain and blood) was 0.214; in [3] (brain and blood) it was 0.214. In addition, in series [4], the “Log Pn” value is on record as -1.34. In [6], the lipophilicity (logP) turned out to be 1.75. This compound came in with a -Log KB in series [5] of 7.24.
`Cc1[nH]cnc1CSCCNc1[nH]ccc1[N+](=O)[O-]` gave a logP in series [6] of 1.04. The compound further had a -Log KB in series [5] of 7.31.
As for `OCCCOc1cccc(CN2CCCCC2)c1`, the “Log Pn” value in series [4] amounted to 1.31. For the same compound, the logP in series [6] is 2.78.
For `NC(N)=Nc1nc(-c2ccccc2)cs1`, in series [1], the “delta Log P” value is on record as 3.92. Besides, the concentration ratio (Kp) in series [2] (brain and blood) is 0.661; in [3] (brain and blood), 0.66. The “Log Pn” value in series [4] is -1.28. The compound also registered a logP in series [6] of 2.64.
As to `CN(C)Cc1ccc(-c2cccc(CNc3[nH]ccc3[N+](=O)[O-])c2)o1`, the -Log KB in [5] was under 3.8.
In turn, `CNC(=NCCSCc1csc(N=C(N)N)n1)NC#N` [TIOTIDINE] showed a lipophilicity (logP) in [6] of 0.6.
Take `O=[N+]([O-])c1cc[nH]c1NCCSCc1nccc2ccccc12`: the “delta Log P” value in [1] is listed as 3.46. The “Log Pn” value in series [4] is -0.67. In series [6], this compound returned a log partition coefficient (logP) of 2.79. The -Log KB in [5] was 6.84.
In turn, `NCCCOc1cccc(CN2CCCCC2)c1` showed a -Log KB in [5] of 5.19.
As to `CC(=O)Nc1cccc(-c2csc(N=C(N)N)n2)c1`, the concentration ratio (Kp) in series [2] (in vivo) is 0.0269; in series [3] (in vivo), 0.018. For the same compound, the -Log KB in [5] is 7.36.
Consider `CN(C)Cc1ccc(CSCCNc2ncc(Cc3ccc4ccccc4c3)c(O)n2)o1`, for which, in series [7], the “delta logP” value was 4.1. In series [6], this compound yielded a logP of 4.57.
As for `O=C(NCCCOc1cccc(CN2CCCCC2)c1)c1ccccc1`, the “delta Log P” value in [1] turned out to be 1.79. Besides, the Kp is 0.575 in [2] (in vivo) and 0.58 in series [3] (in vivo). Besides, in series [4], the “Log Pn” value was determined as 2.18. This compound also registered a log partition coefficient (logP) in series [6] of 3.97. The same compound came in with a -Log KB in series [5] of 7.79.
Consider `CN(C)c1cccc(-c2csc(NC(=N)N)n2)c1`, for which the -Log KB in series [5] was under 3.8.
As for `N=C(N)Nc1nc(-c2cccc(N)c2)cs1`, the “delta Log P” value in series [1] was 4.6. In addition, the Kp in series [2] (brain and blood) is 0.0708; in [3] (brain and blood) it was 0.0705. Also, the “Log Pn” value in series [4] is listed as -3.19. In addition, the logP in [6] was 1.41. This compound showed a -Log KB in series [5] of 7.33.
As for `CN(C)Cc1ccnc(-c2cccc(Nc3[nH]ccc3[N+](=O)[O-])c2)c1`, the values for the partition ratio (Kp) in series [2] (in vivo) and in series [3] (in vivo) were 0.525 and 0.454, respectively. In addition, the -Log KB in series [5] was determined as 6.6.
Turning to `CC(NCCCOc1cccc(CN2CCCCC2)c1)=C(C#N)C#N`, the -Log KB in [5] is under 4.9.
With `c1cc(CN2CCCCC2)cc(OCCCNc2nc3ccccc3s2)c1` [ZOLANTIDINE], the “delta Log P” value in series [1] is given as 1.69. This compound yielded a Kp in series [3] (in vivo) of 1.38. Also, in [4], the “Log Pn” value was determined as 3.72. In addition, the -Log KB in series [5] was determined as 7.46.
As for `Cc1ccc(Cc2c[nH]c(NCCSCc3ccc(CN(C)C)o3)nc2=O)cn1` [LUPITIDINE], the “delta Log P” value in [1] worked out at 3.81. The concentration ratio (Kp) in series [2] (brain and blood) is 0.0871; in series [3] (brain and blood) it was 0.0884. The “Log Pn” value in [9] is given as 2.64; in [4], -1.48. Also, in [6], the lipophilicity (logP) amounted to 2.33. For the same compound, the -Log KB in series [5] worked out at 7.91.
For `FC(F)(F)CNCCCOc1cccc(CN2CCCCC2)c1`, the -Log KB in [5] was under 4.3.

(Values after ChEMBL document CHEMBL1124065, “Development of a new physicochemical model for brain penetration and its application to the design of centrally acting H2 receptor histamine antagonists” (J Med Chem, 1988).)
